This note sets out measurements from PubChem BioAssay.

The test system of experiment [1] is DAF-12 nuclear receptor (Heterodera glycines), GAL4-LBD fusion. Put plainly: hgDAF-12 GAL4 fusion reporter activation, retest – cell-based, luminescence, HEK293, GAL4-LBD fusion, confirmation (AID 743050).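 Also: 0% = DMSO low control and 100% = 2 mM sodium butyrate high control.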 To be noted: HEK293 GAL4-hgDAF12 luciferase reporter, agonist mode; at 6.8 µM; active compounds read high; percent of butyrate response. (In general: In a reporter assay the amount or activity of a reporter protein is the signal.)

The target in experiment [2] is Oxysterols receptor LXR-beta (Homo sapiens) (UniProt P55055). Put plainly: nonspecific reporter activation via LXR – cell-based, luminescence, HEK293, H. glycines campaign, counter-screen for hgDAF-12 agonist project, confirmation (AID 743051;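 active = mean activation of the triplicate above a set limit carried over from the primary screen, none filed active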). To be noted: HEK293 Gal4-LXR luciferase reporter, 24 h; at 6.8 µM; active compounds read high. An outline of the steps: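 System: HEK293 cells with Gal4-LXR and tk-luc reporter. Compound dosing: single nominal test compound dose of 6.8 µM. Timing: 3 h cell plating, then 24 h compound exposure at 37 °C. Detection: One-Glo luminescence after 15 min. Read-out basis: percent activation relative to median DMSO and positive-control wells. Benchmarks: DMSO low control, 0.68% final.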
Oxysterols receptor LXR-beta (Homo sapiens), sequence (P55055 whole entry, looked up, the tested form may be a part): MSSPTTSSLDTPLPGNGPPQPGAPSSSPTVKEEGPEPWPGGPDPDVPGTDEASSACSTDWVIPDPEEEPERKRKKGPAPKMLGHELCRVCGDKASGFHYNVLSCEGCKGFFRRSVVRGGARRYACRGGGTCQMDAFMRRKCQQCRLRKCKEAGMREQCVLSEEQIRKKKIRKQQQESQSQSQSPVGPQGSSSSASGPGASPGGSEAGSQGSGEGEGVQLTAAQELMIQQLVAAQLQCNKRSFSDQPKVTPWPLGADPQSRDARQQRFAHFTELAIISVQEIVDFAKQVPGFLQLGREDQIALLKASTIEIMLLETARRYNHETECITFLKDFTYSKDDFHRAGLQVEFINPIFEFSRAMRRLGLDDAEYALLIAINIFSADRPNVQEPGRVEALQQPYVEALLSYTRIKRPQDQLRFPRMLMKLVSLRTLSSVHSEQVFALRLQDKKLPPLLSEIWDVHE
(A counterscreen serves to expose hits that act by an unwanted route or on another target.)

Experiment [3] addresses Galanin receptor type 2 (Homo sapiens) (UniProt O43603). Put plainly: blockers of human galanin receptor 2 – cell-based, confirmation (AID 866; in the data active = inhibition above about 27%;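 also: cells stimulated with galanin at about its EC80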). The note with it: GALR2-expressing cells, antagonist mode, at 4 µM, active compounds read high.
The nature of experiment [4]: nonspecific BLA reporter inhibition – CHO NFAT-bla cells, FRET readout, counter-screen for GALR2 antagonist project, confirmation (AID 867;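 active = inhibition above the mean inhibition across tested compounds plus 3 SD, cut at about 27% in these data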;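 also: 0% = 500 nM thapsigargin stimulated wells and 100% = unstimulated BSA only wells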). To be noted: beta-lactamase FRET, thapsigargin-stimulated, at 4.2 µM, active compounds read high.

Usually inhibition stands for the relative decrease from the control value, in per cent.

The list shows a part of the results. Unmarked numbers belong to inactive results. The source made the active and inactive calls.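 The calls were made as follows, unless noted: active = mean activation over triplicate wells above the hit cutoff derived from the earlier primary screen (cut at about 11% in these data); inactive = the rest.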

Galanin receptor type 2 (Homo sapiens), sequence (O43603 whole entry, looked up): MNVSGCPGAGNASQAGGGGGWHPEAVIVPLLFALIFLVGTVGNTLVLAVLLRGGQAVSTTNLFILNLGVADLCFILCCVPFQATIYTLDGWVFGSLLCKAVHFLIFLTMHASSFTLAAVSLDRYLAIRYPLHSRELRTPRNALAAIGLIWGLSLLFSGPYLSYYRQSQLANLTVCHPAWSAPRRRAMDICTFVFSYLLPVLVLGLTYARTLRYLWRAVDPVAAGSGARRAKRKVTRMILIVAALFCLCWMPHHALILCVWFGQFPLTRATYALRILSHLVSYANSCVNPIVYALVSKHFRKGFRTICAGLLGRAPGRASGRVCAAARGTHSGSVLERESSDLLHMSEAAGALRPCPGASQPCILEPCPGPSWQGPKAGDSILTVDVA

On to `CC(C)n1c(=O)[nH]c2cc(C(=O)Nc3ccccc3)ccc21`, for which the activation is 5.08% in experiment [1] and 0.17% in experiment [2].

As to `O=C(CCSc1ccccc1)N1CCN(c2ccccc2F)CC1`, the figures for the activation in experiment [1] and in experiment [2] were 14.2% (active) and 0.48%, respectively.

As to `O=C(NCCc1ccc(F)cc1)c1ccc2nccnc2c1`, the activation in experiment [1] was 17% (active); in experiment [2], 0.74%.

For `Cc1ccc(C(=O)NNc2ncnc3ccccc23)cc1`, the activation in experiment [1] was 9.47%; in experiment [2], 0.43%.

Regarding `CN(C)S(=O)(=O)c1ccc2oc(SCC(=O)Nc3ccccc3F)nc2c1`, the figures for the activation in experiment [1] and in experiment [2] were 15.5% (active) and 0.66%, respectively.

As to `CC(=O)c1ccccc1NC(=O)COC(=O)C1COc2ccccc2O1` (centres undefined), the activation was -0.02% in experiment [1] and 0.04% in experiment [2].

Consider `CNS(=O)(=O)c1ccc(NC(=O)Nc2ccc3c(c2)OCO3)cc1`, for which the activation is 13.2% (active) in experiment [1] and 0.5% in experiment [2].

As to `O=[N+]([O-])c1cc(S(=O)(=O)N2CCCC2)ccc1NN=C1CCCC1`, the activation in experiment [1] is -0.65%; in experiment [2], -0.04%.

Regarding `Fc1ccc2[nH]c3c(N4CCN(Cc5ccc6c(c5)OCO6)CC4)ncnc3c2c1`, the inhibition in experiment [3] is 50.2% (active); in experiment [4] it was 24.3%.

Regarding `CC(C)C(=O)Nc1cccc(C(=O)Nc2ccc3c(c2)OCO3)c1`, the activation in experiment [1] was 14.1% (active); in experiment [2] it was 0.72%.

Consider `O=C(NCCc1c[nH]c2ccccc12)c1cc2ccccc2oc1=O`, for which the values for the activation in experiment [1] and in experiment [2] were 13.4% (active) and 0.56%, respectively.

For the molecule `O=C(CSC(=S)N1CCCCC1)c1c(F)cccc1F`, the figures for the activation in experiment [1] and in experiment [2] were 13.4% (active) and 0.64%, respectively.

For `Cc1cc(O)c(NC(=O)c2ccc(C)c([N+](=O)[O-])c2)cc1C`, the activation in experiment [1] is 10%; in experiment [2] it was 0.55%.

With `Cc1cc(-c2n[nH]c(=S)n2/N=C/C(Br)=C/c2ccccc2)n[nH]1`, the values for the inhibition in experiment [3] and in experiment [4] were 44.1% (active) and 20.9%, respectively.

For the molecule `COc1ccc(NC(=O)c2ccc(OC)cc2)cc1`, the activation in experiment [1] was 15.9% (active); in experiment [2], 0.75%.

With `COc1ccc(-c2cn3cccnc3n2)cc1`, the results for the activation in experiment [1] and in experiment [2] were 9.37% and 0.23%, respectively.

For the molecule `COCC(C)NC(=O)c1ccc(Cl)c(Cl)c1` (centres undefined), the results for the inhibition in experiment [3] and in experiment [4] were 10.6% and 4.96%, respectively.

Consider `COc1ccc(Nc2ccc3ccccc3c2)cc1`, for which the activation is 13% (active) in experiment [1] and 0.53% in experiment [2].

As to `N/C(=N\OC(=O)CCC1CCCCC1)c1ccccn1`, the activation in experiment [1] was 12.3% (active); in experiment [2] it was 0.49%.

On to `COc1ccc(C)cc1NC(=O)c1[nH]c(C)c(C(C)=O)c1C`, for which the inhibition in experiment [3] was 22.8%; in experiment [4] it was 4.72%.

For the molecule `CC(/C=N/NC(=O)c1cc(-c2ccc3ccccc3c2)n[nH]1)=C\c1ccco1`, the activation in experiment [1] was 1.68%; in experiment [2] it was 0.14%.

`Cc1ccsc1C(=O)N/N=C/c1ccc([N+](=O)[O-])cc1`: the activation was 15.8% (active) in experiment [1] and 0.59% in experiment [2].

Turning to `O=C(/C=C/Sc1ncn[nH]1)c1ccc(Cl)cc1`, the inhibition is 50.7% (active) in experiment [3] and 17% in experiment [4].

For `O=C(Nc1cccc(O)c1)c1ccc(C(=O)c2ccccc2)o1`, the values for the activation in experiment [1] and in experiment [2] were 12.2% (active) and 0.51%, respectively.

Turning to `O=C(Nc1ccc2ccccc2c1[N+](=O)[O-])c1ccccc1`, the activation is 17.7% (active) in experiment [1] and 0.89% in experiment [2].

Regarding `Oc1cccc2cc(-c3ccncc3)cnc12`, the activation in experiment [1] is 5.92%; in experiment [2], 0.18%.

Consider `COc1ccc(-c2cn3ccsc3n2)cc1`, for which the activation in experiment [1] was 16.3% (active); in experiment [2] it was 0.84%.

Turning to `CC(C)(C)c1ccc(/C=C/C(=O)Nc2ncccn2)cc1`, the activation in experiment [1] is 14.8% (active); in experiment [2], 0.79%.

As for `Fc1ccccc1-c1cc2cc3c(cc2cn1)OCO3`, the activation in experiment [1] was 18.4% (active); in experiment [2], 0.79%.

Consider `O=C(Nc1ccc(Cl)c(Cl)c1)c1ccccc1NC(=O)C1CC=CCC1C(=O)O` (centres undefined), for which the activation in experiment [1] was 10.2%; in experiment [2], 0.27%.

Turning to `Cc1ccc2nc(-c3ccc(SCC(=O)Nc4cc(C)on4)nc3)[nH]c2c1`, the activation in experiment [1] is 15.6% (active); in experiment [2] it was 0.54%.

As for `CC1C/C(=N/NC(=O)c2cccs2)CC(C)(C)C1` (centres undefined), the activation in experiment [1] is 4.24%; in experiment [2] it was 0.21%.

For `O=C(CNC(=O)OCc1ccccc1)Oc1cc2oc(=O)cc(-c3ccccc3)c2cc1Cl`, the inhibition in experiment [3] was 33.2% (active); in experiment [4], 37% (active).

As for `O=C(NCCCN1CCOCC1)c1cc(-c2ccccc2F)no1`, the activation in experiment [1] is 11.6% (active); in experiment [2] it was 0.17%.

In the case of `Brc1ccc(C2CC(c3ccccc3)=Nc3ccccc3N2)cc1` (centres undefined), the results for the activation in experiment [1] and in experiment [2] were 17.4% (active) and 0.65%, respectively.

As for `CSc1ccc(/C=N/NC(=O)c2cccc(Cl)c2)cc1`, the values for the activation in experiment [1] and in experiment [2] were 14.8% (active) and 0.56%, respectively.

Consider `O=C(Nn1c(SCc2ccc([N+](=O)[O-])cc2)nc2ccccc2c1=O)c1ccc(F)cc1`, for which the results for the activation in experiment [1] and in experiment [2] were 11% (active) and 0.57%, respectively.

Turning to `COc1ccc(/C=C/C(=O)Nc2ccc(C34CC5CC(CC(O)(C5)C3)C4)cc2)cc1OC`, the results for the inhibition in experiment [3] and in experiment [4] were 43.6% (active) and 21.4%, respectively.

Consider `Cc1cnc(C(=O)N2CCCC(C(=O)c3ccc(C(F)(F)F)cc3)C2)cn1` (centres undefined), for which the results for the activation in experiment [1] and in experiment [2] were 4.5% and 0.17%, respectively.

As for `CC(=O)Nc1ccc(-c2nc3ccccc3o2)cc1`, the figures for the activation in experiment [1] and in experiment [2] were 17% (active) and 0.95%, respectively.

As for `CC(C)c1cc(C(N)=O)c(NC(=O)c2cccc(COc3ccc(Br)cc3)c2)s1`, the activation in experiment [1] is 14% (active); in experiment [2], 0.51%.

Take `Clc1ccc2nc(CSc3ccccc3)cn2c1`: the activation was 13.2% (active) in experiment [1] and 0.71% in experiment [2].
